In ChEMBL document CHEMBL2417505, “Discovery of 7-azaindole based anaplastic lymphoma kinase (ALK) inhibitors: wild type and mutant (L1196M) active compounds with unique binding mode” (Bioorg Med Chem Lett, 2013):

Experiments:
[1] = target: T1, ALK tyrosine kinase receptor (Homo sapiens, UniProt Q9UM73); assay: Inhibition of wild type human recombinant ALK after 30 mins by TR-FRET assay
Target sequence in this assay (Q9UM73 whole entry): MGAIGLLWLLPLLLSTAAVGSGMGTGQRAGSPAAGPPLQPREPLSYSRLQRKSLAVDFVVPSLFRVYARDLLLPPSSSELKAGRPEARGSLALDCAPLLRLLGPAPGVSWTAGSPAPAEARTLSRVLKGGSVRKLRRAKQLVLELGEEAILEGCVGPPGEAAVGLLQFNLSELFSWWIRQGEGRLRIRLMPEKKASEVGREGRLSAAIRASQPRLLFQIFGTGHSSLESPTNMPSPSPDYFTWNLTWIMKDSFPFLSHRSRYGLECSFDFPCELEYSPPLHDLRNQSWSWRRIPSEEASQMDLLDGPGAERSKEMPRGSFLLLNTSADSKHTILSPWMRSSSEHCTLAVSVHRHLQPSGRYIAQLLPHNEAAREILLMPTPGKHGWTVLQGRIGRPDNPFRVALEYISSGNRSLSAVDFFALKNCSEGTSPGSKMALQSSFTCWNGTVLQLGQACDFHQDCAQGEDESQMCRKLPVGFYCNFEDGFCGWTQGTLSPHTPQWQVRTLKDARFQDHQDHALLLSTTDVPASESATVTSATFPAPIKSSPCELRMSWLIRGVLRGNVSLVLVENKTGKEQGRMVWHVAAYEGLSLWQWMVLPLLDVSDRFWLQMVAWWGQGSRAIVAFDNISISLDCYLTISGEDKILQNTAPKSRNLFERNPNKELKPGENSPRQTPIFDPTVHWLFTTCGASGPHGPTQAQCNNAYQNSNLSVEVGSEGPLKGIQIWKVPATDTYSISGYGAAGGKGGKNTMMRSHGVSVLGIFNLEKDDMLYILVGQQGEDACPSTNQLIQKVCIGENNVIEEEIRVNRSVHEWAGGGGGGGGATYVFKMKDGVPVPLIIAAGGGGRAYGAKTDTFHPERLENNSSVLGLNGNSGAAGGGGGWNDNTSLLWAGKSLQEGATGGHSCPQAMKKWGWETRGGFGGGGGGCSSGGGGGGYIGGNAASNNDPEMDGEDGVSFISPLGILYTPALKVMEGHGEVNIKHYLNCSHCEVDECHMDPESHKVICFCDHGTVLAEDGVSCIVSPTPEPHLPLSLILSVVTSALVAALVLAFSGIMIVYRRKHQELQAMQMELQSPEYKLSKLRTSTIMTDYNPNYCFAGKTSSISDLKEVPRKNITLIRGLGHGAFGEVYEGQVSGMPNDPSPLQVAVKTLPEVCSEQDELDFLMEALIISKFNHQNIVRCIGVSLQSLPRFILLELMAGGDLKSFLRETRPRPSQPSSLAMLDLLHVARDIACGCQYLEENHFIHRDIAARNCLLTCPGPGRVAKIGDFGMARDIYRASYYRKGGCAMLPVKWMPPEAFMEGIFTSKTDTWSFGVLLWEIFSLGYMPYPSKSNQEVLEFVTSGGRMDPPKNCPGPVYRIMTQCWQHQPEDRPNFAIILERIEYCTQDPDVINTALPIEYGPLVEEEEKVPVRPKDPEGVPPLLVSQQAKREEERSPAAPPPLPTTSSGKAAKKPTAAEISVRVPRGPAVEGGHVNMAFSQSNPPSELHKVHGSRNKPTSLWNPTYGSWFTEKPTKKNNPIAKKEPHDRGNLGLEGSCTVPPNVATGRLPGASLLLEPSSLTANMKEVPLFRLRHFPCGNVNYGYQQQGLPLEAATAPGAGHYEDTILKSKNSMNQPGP

[2] = target: ALK tyrosine kinase receptor (Homo sapiens, UniProt Q9UM73, L1196M); assay: Inhibition of human ALK L1196M mutant after 30 mins by TR-FRET assay
Sequence of ALK tyrosine kinase receptor (Homo sapiens, UniProt Q9UM73, L1196M) (Q9UM73 19-1620 L1196M limits assumed): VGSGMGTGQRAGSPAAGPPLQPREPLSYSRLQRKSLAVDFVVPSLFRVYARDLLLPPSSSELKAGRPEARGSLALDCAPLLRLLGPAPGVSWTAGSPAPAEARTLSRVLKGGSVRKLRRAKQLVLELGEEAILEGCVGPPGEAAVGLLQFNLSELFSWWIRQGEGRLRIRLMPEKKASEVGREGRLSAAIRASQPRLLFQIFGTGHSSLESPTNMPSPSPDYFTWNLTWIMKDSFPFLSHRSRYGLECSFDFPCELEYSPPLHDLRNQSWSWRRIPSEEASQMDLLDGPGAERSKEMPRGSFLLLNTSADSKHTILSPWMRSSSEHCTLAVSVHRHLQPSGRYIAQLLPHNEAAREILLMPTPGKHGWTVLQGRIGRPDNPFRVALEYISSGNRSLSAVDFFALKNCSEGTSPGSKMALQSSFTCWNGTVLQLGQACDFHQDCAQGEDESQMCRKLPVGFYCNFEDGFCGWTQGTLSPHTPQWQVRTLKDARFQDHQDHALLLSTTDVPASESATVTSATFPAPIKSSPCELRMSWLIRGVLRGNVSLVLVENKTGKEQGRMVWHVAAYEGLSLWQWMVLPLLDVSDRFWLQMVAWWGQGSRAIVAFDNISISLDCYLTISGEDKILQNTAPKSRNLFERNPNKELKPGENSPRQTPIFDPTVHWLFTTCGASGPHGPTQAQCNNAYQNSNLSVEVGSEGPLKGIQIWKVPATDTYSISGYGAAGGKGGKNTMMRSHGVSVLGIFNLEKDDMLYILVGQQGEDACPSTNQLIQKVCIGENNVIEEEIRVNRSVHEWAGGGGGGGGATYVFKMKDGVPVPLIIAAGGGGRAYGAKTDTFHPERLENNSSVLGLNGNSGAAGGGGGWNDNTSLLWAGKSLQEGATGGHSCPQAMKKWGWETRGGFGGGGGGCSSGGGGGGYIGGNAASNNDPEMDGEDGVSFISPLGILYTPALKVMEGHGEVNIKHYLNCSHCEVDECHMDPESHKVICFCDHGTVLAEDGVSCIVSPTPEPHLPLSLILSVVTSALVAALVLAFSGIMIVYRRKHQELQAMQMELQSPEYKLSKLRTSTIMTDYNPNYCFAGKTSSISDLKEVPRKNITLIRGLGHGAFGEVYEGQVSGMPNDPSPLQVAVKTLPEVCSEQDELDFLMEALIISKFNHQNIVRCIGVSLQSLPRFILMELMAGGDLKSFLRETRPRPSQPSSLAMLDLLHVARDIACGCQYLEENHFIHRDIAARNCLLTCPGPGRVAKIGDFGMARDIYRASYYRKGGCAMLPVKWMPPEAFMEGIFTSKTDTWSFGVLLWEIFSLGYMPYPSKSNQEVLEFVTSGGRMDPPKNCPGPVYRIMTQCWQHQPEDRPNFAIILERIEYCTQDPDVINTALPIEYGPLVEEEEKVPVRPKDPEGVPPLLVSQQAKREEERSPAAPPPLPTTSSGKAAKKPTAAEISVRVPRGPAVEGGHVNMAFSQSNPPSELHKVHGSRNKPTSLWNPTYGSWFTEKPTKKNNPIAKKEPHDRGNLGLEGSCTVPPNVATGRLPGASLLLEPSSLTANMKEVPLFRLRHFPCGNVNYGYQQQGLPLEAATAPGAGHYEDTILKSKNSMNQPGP
Method in brief: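 L1196M mutant ALK enzyme run in TR-FRET as for wild type (HEPES pH 7.1 buffer, ULight poly-GT substrate, Eu anti-phosphotyrosine detection, 30 min reaction) but with 0.5µM ATP; IC50.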

[3] = system: KARPAS-299; assay: Cytotoxicity against human KARPAS299 cells after 72 hrs by XTT assay; format: functional, cell-based; details: KARPAS-299, 72 h
[4] = target: T2, Aurora kinase A (Homo sapiens) (UniProt O14965); assay: Inhibition of aurora A kinase (unknown origin) at 100 nM
T2 sequence (whole entry): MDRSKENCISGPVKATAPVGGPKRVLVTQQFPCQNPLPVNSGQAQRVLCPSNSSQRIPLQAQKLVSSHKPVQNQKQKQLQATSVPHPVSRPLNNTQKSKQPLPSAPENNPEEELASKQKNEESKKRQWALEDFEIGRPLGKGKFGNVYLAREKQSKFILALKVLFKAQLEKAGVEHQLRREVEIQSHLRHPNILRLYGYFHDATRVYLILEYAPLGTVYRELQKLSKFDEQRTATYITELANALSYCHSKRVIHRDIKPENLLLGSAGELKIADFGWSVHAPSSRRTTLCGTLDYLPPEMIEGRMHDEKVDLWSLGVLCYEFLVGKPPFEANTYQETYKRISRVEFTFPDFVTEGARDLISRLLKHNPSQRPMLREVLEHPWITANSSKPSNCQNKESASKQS

[5] = target: T1, ALK tyrosine kinase receptor; assay: Inhibition of ALK in human KARPAS299 cells assessed as phosphorylated ALK level; details: for inhibition: KARPAS-299
[6] = target: T1, ALK tyrosine kinase receptor; assay: Inhibition of ALK in human KARPAS299 cells assessed as phosphorylated Stat3 level after 6 hrs by Western blotting analysis; format: cell-based, KARPAS-299
Method in brief: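 Karpas 299 cells (4 × 10^5) treated 6 h at set concentrations, with crizotinib at 10 μM as positive control; lysed in RIPA, 30 µg lysate run on 10% SDS-PAGE, PVDF blot probed for phospho-Stat3 (Tyr705) and total Stat3; ECL detection; IC50 from blot densitometry.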
Target sequence in this assay (Q9UM73 whole entry): as the sequence (Q9UM73 whole entry) above

[7] = species on record: Homo sapiens; assay: Selectivity ratio of IC50 for aurora A kinase (unknown origin) to IC50 for human recombinant ALK
[8] = target: Hepatocyte growth factor receptor (Homo sapiens) (UniProt P08581); assay: Inhibition of c-Met (unknown origin) at 100 nM
[9] = target: Vascular endothelial growth factor receptor 2 (Homo sapiens) (UniProt P35968); assay: Inhibition of KDR (unknown origin) at 100 nM
[10] = target: Cyclin-dependent kinase 2 (Homo sapiens) (UniProt P24941); assay: Inhibition of CDK2 (unknown origin) at 100 nM
[11] = target: Macrophage-stimulating protein receptor (Homo sapiens) (UniProt Q04912); assay: Inhibition of RON (unknown origin) at 100 nM
Sequence of Macrophage-stimulating protein receptor (Homo sapiens) (Q04912 25-304 limits assumed): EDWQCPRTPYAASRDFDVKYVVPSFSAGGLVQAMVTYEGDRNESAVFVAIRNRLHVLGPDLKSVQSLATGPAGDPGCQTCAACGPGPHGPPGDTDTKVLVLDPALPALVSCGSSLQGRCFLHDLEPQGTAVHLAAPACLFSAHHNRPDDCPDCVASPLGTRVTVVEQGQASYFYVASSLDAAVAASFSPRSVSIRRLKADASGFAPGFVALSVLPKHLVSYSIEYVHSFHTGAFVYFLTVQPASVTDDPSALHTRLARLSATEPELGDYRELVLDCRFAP
Sequence of Macrophage-stimulating protein receptor (Homo sapiens) (Q04912 310-1400 limits assumed): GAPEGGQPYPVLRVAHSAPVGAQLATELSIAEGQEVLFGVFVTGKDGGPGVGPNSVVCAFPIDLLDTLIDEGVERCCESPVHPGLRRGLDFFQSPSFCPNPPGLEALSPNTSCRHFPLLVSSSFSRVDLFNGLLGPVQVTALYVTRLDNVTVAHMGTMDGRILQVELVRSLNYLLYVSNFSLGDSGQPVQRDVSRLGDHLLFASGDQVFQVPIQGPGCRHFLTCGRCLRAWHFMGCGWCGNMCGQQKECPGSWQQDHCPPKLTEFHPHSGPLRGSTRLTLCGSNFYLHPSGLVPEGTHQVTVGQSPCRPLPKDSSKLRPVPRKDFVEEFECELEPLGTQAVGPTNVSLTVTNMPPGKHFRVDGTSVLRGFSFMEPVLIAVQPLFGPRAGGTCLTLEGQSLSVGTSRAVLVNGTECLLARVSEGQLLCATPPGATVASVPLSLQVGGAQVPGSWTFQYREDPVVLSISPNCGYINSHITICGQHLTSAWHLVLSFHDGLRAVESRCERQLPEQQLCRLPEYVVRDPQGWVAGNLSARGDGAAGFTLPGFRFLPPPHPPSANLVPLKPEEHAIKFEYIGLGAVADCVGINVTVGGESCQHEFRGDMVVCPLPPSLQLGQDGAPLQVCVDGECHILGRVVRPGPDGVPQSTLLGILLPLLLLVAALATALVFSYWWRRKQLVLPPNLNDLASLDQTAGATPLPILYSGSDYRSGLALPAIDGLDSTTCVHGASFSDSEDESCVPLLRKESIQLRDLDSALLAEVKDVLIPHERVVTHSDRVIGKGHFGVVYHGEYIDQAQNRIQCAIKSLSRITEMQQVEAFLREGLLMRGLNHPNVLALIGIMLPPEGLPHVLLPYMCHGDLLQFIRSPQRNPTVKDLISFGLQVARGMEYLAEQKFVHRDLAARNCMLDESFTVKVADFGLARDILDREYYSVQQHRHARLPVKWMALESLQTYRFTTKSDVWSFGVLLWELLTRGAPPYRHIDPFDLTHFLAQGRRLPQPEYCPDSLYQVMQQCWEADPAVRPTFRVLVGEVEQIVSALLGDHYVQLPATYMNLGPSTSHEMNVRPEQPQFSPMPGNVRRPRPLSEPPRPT

[12] = target: Fibroblast growth factor receptor 1 (Homo sapiens) (UniProt P11362); assay: Inhibition of FGFR1 (unknown origin) at 100 nM

SMILES | IC50 [1] | IC50 [2] | IC50 [3] | inhibition [4] | IC50 [5] | inhibition [5] | IC50 [6] | Ratio IC50 [7] | inhibition [8] | inhibition [9] | inhibition [10] | inhibition [11] | inhibition [12]
Cn1cc(-c2cnc3[nH]cc(-c4cnn(Cc5cccc(O)c5)c4)c3c2)cn1 | 41 nM | 200 nM | 3360 nM | 93% | – | – | – | – | – | – | – | – | –
Cn1cc(-c2cnc3[nH]cc(-c4cnn(Cc5cccc(Cl)c5)c4)c3c2)cn1 | 30 nM | 143 nM | 855 nM | 87% | 3120 nM | Dose-dependent effect | 986 nM | – | – | – | – | – | –
Cn1cc(-c2cnc3[nH]cc(-c4cnn(Cc5cccc(N)c5)c4)c3c2)cn1 | 28 nM | – | 3630 nM | – | – | – | – | – | – | – | – | – | –
Cc1nn(Cc2cc(F)cc(F)c2)c(C)c1-c1c[nH]c2ncc(-c3cnn(C)c3)cc12 | 26 nM | 310 nM | – | – | – | – | – | 30 | – | – | – | – | –
Cn1cc(-c2cnc3[nH]cc(-c4cnn(Cc5ccc(F)cc5)c4)c3c2)cn1 | 70 nM | 256 nM | 1780 nM | 74% | 3910 nM | Dose-dependent effect | 3010 nM | – | – | – | – | – | –
Cn1cc(-c2cnc3[nH]cc(-c4cnn(Cc5ccccc5F)c4)c3c2)cn1 | 85 nM | 223 nM | 2090 nM | 64% | – | – | – | – | – | – | – | – | –
Cn1cc(-c2cnc3[nH]cc(-c4cnn(Cc5cc(F)ccc5F)c4)c3c2)cn1 | 29 nM | 124 nM | 1200 nM | 75% | 900 nM | Dose-dependent effect | 1590 nM | – | – | – | – | – | –
Cn1cc(-c2cnc3[nH]cc(-c4cnn(Cc5ccc(F)c(F)c5)c4)c3c2)cn1 | 84 nM | 379 nM | 2260 nM | 84% | 3300 nM | Dose-dependent effect | 986 nM | – | – | – | – | – | –
Cn1cc(-c2cnc3[nH]cc(-c4cnn(Cc5cccc(C(F)(F)F)c5)c4)c3c2)cn1 | 247 nM | 465 nM | 1010 nM | 84% | – | – | – | – | – | – | – | – | –
Cn1cc(-c2cnc3[nH]cc(-c4cnn(Cc5cccc(C(=O)O)c5)c4)c3c2)cn1 | 98 nM | 811 nM | > 10000 nM | – | – | – | – | – | – | – | – | – | –
Cn1cc(-c2cnc3[nH]cc(-c4cnn(Cc5cccc(C#N)c5)c4)c3c2)cn1 | 32 nM | 150 nM | 1610 nM | 85% | – | – | – | – | – | – | – | – | –
Cn1cc(-c2cnc3[nH]cc(-c4cnn(Cc5cc(F)cc(F)c5)c4)c3c2)cn1 | 6 nM | 47 nM | 664 nM | 74% | – | – | – | – | – | – | – | – | –
Cn1cc(-c2cnc3[nH]cc(-c4cnn(Cc5ccccc5)c4)c3c2)cn1 | 90 nM | 141 nM | 3000 nM | 84% | – | – | – | – | 7% | 28% | 41% | 21% | 14%
Cn1cc(-c2cnc3[nH]cc(-c4cnn(Cc5cccc(F)c5)c4)c3c2)cn1 | 5.6 nM | 35 nM | 466 nM | 84% | 219 nM | Dose-dependent effect | 138 nM | 2 | – | – | – | – | –
Cc1nn(Cc2cccc(F)c2)c(C)c1-c1c[nH]c2ncc(-c3cnn(C)c3)cc12 | 31 nM | 275 nM | – | – | – | – | – | 11 | – | – | – | – | –
Cc1nn(Cc2cccc(F)c2)cc1-c1c[nH]c2ncc(-c3cnn(C)c3)cc12 | 6 nM | 56 nM | – | – | – | – | – | 6 | – | – | – | – | –
Cc1nn(Cc2cc(F)ccc2F)c(C)c1-c1c[nH]c2ncc(-c3cnn(C)c3)cc12 | 63 nM | 428 nM | – | – | – | – | – | 3 | – | – | – | – | –
Cn1cc(-c2cnc3[nH]cc(-c4cnn(Cc5cccc([N+](=O)[O-])c5)c4)c3c2)cn1 | 70 nM | – | 1850 nM | – | – | – | – | – | – | – | – | – | –
